# Measurements taken from PubChem BioAssay.
# Activity calls are given as the source filed them.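 Rule for the calls, unless noted: active = inhibition above 20% together with a positive visual image hit; inconclusive = visual image hit but inhibition not above 20%; inactive = no visual image hit.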
# Tests used:
# [1] = inhibitors of TNFa-induced NFkB p65 translocation, primary screen, imaging, HUVEC, MLSMR starter and 10KST1 sets (AID 438); settings: HUVEC TNFa-induced p65 nuclear translocation; cell count: measured here: nuclei count (cytotoxicity indicator), at 2.08 µM; inhibition: at 2 µM, stronger effect = higher value, 0% TNFa-plus-vehicle, 100% no-TNFa wells;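 note: compound added about 3h40 before a 20 min TNFalpha stimulation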;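 for inhibition: signal is the nuclear over cytoplasmic p65 intensity ratio per well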
# [2] = reduction of polyQ htt aggregates in cells – imaging, exon1htt(103Q)mCFP cells, high-content imaging, primary screen (AID 483;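 active = visual image review flags a hit and inhibition of aggregation exceeds 20%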;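 note: compound exposure lasted 3 days before fixation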;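 for nuclei count: percent of the per-plate median nuclei count of sample wells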); settings: exon1htt(103Q)mCFP cell line, aggregate imaging, at 2 µM; inhibition of aggregation: stronger effect = higher value; nuclei count: measured here: cell count, toxicity
# [3] = endothelial E-selectin expression blockers – imaging, HUVEC, immunofluorescence, MLSMR starter and 10KST1 sets, primary screen (AID 487;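 active = visually confirmed hit in the image check and inhibition above 20%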;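 for inhibition: signal is fraction of cell area covered by stained E-selectin grains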;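 for nuclei count: 100% = median nuclei count of all wells on the same plate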); settings: HUVEC TNFalpha-induced E-selectin immunofluorescence imaging, at 2 µM; inhibition: stronger effect = higher value; nuclei count: measured here: cell number, toxicity
# [4] = target: Voltage-gated potassium channel subunit beta-2 (Rattus norvegicus) (UniProt P62483); experiment: inhibitors of rat Kvbeta2 reductase activity – biochemical, NADPH fluorescence, primary screen (AID 622;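 active = fluorescence slope higher than the sample average by over 3 SD, cut at about -0.22 in these data, passing the limit was not always enough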;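 note: slope of raw intensity against log time taken from 70 to 1610 s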); settings: recombinant KvBeta, 4-cyanobenzaldehyde reduction, at 10 µM, stronger effect = higher value
# [5] = target: Voltage-gated potassium channel subunit beta-2 (Rattus norvegicus) (UniProt P62483); experiment: enhancers of rat Kvbeta2 NADPH turnover – biochemical, NADPH fluorescence, primary screen (AID 623;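 active = NADPH fluorescence slope more negative than the mean of all samples by about 3 SD, 99.7% confidence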;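 note: fluorescence intensity change per second fitted from 20 to 320 s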); settings: Recombinant KvBeta, NADPH fluorescence decrease slope, 10 min; at 10 µM; stronger effect = lower value
# [6] = target: Alpha-2C adrenergic receptor (Homo sapiens) (UniProt P18825); experiment: compounds altering alpha2C-coupled GIRK flux – cell-based, HEK293 alpha2C/GIRK1/2, thallium flux, primary screen (AID 624;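 active = fluorescence slope after compound addition differing from the mean of all screened samples at 99.7% confidence, in either direction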;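 note: slope of fluorescence ratio to pre-addition baseline per second over 15 to 24 s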); settings: thallium flux BTC fluorescence, at 10 µM, actives lie on both sides
# [7] = inhibitors of larval lipid processing in zebrafish, primary screen, whole organism, PED6 fluorescence, gall bladder and intestine (AID 686;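 active = a full or partial loss of lipid-probe fluorescence in the fish gall bladder, intestine or both, judged by eye; inactive = no fluorescence loss, or compound toxic to the fish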;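 note: larvae 5 to 7 days old with five fish per well; signal comes from phospholipase A2 cleavage of quenched PED6 carried via bile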); settings: Zebrafish larvae PED6 lipid processing, fluorescence scoring; screened at 20 µM (by protocol)
# Summary of the method: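 Incubation: overnight exposure of larvae to compound plus PED6 / Test system: live zebrafish larvae aged 5-7 days, whole organism / Amount: 5 larvae per well / Read-out basis: visual per-well fluorescence inhibition score / Signal: visual fluorescence microscopy scoring of gall bladder, gut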
# [8] = blockers of RIG-like receptor reporter activation – cell-based, Sendai virus stimulus, luciferase, 10K MLSCN set, TLR/RLR signaling modifier project, primary screen (AID 602276;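 active = inhibition at or above 50% at 10 µM; inactive = inhibition below 50%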;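 note: firefly luciferase from ISG56 promoter only with Renilla not read in this screen; 0% = Sendai virus plus DMSO and 100% = medium plus DMSO without virus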); settings: HEK293 RL24 IRF3 luciferase reporter, at 10 µM, stronger effect = higher value
# [9] = TLR3 IRF3 reporter activation blockers – cell-based, poly I:C stimulus, luciferase, 10K MLSCN set, primary screen (AID 602277;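 active = inhibition of the reporter signal at or above 50%; inactive = inhibition below 50%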); settings: HEK293-TLR3 RL24 IRF3 luciferase reporter, at 10 µM, stronger effect = higher value
# Sequence of Alpha-2C adrenergic receptor (Homo sapiens) (P18825 whole entry, looked up): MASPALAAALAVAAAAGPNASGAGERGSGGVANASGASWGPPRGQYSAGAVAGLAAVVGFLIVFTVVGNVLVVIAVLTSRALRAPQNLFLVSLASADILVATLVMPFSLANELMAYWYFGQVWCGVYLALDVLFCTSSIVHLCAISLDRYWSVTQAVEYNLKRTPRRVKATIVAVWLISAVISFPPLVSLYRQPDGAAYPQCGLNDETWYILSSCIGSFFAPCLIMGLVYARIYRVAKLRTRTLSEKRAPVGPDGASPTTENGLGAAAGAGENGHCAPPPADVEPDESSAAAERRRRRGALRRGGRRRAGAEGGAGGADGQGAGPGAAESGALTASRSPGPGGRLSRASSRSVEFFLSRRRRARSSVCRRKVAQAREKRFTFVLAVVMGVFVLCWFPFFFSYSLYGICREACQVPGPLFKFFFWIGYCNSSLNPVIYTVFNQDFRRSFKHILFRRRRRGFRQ
# Sequence of Voltage-gated potassium channel subunit beta-2 (Rattus norvegicus) (P62483 whole entry, looked up): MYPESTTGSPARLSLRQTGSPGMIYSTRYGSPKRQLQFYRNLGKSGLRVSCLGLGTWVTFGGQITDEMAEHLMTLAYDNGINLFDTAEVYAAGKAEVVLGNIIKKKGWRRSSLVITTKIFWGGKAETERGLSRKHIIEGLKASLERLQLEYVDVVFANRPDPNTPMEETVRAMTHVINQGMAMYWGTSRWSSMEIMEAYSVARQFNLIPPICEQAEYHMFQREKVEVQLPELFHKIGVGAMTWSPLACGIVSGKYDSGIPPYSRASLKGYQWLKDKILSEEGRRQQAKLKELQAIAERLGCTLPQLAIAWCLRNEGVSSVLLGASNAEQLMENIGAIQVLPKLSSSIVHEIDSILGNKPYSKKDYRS
SMILES,cell count [1],inhibition [1],inhibition of aggregation [2],nuclei count [2],inhibition [3],nuclei count [3],fluorescence slope [4],NADPH fluorescence slope [5],slope [6],outcome [7],inhibition [8],inhibition [9]
CC(OC(=O)c1ccco1)C(=O)NCc1cccs1 (centres undefined),609,-4.4% (inactive),7.4% (inactive),83%,-95.9% (inactive),113%,-0.444 (inactive),-6e-05 (inactive),0.00449 (inactive),inactive,17.9% (inactive),25.3% (inactive)
CC(N)C12CC3CC(C1)CC(C(C)N)(C3)C2 (centres undefined),394,3% (inactive),-16.2% (inactive),102%,-14.3% (inactive),103%,-0.38 (inactive),-6.5e-05 (inactive),0.00438 (inactive),inactive,13.4% (inactive),13.6% (inactive)
Cn1c(=O)cc(SCC(=O)NCc2cccnc2)c2ccccc21,634,2.8% (inactive),3.4% (inactive),104%,-48.7% (inactive),110%,-0.31 (inactive),-3.9e-05 (inactive),0.00505 (inactive),inactive,9.23% (inactive),9.63% (inactive)
CC(=O)NC(C)C(=O)OCc1ccc(Cl)cc1Cl (centres undefined),478,-21.6% (inactive),-3.7% (inactive),74.8%,-22.9% (inactive),134%,-0.467 (inactive),-5.2e-05 (inactive),0.00444 (inactive),inactive,10.8% (inactive),12.4% (inactive)
Cc1cccc(OCC(=O)Nc2cc(C)ccc2O)c1,311,0.5% (inactive),-9.5% (inactive),95.3%,-15.1% (inactive),87.8%,-0.446 (inactive),-2.2e-05 (inactive),0.00484 (inactive),inactive,10.8% (inactive),15.6% (inactive)
CCc1nnc(NC(=O)CSc2nnc(-c3ccccc3OC)n2-c2ccccc2)s1,276,-6.9% (inactive),14.1% (inactive),146%,-163% (inactive),128%,-0.396 (inactive),-7.8e-05 (inactive),0.00574 (inactive),inactive,11.4% (inactive),8.06% (inactive)
COc1ccccc1NC(=O)NC(N)=O,580,0.5% (inactive),-22.8% (inactive),104%,-36.1% (inactive),115%,-0.386 (inactive),4.8e-06 (inactive),0.00503 (inactive),inactive,2.43% (inactive),1.16% (inactive)
Cc1sc2nc3n(c(=O)c2c1C)NC(=O)CC3,744,-7.3% (inactive),-15% (inactive),66.7%,32.1% (inactive),85%,-0.421 (inactive),-2.9e-05 (inactive),0.0069 (inactive),inactive,16.2% (inactive),12.8% (inactive)
C=CCOC(=O)CC(NC(=O)c1ccccc1)c1ccccc1 (centres undefined),510,9.6% (inactive),-15.9% (inactive),98.4%,-231% (inactive),133%,-0.382 (inactive),-6.2e-05 (inactive),0.00447 (inactive),inactive,13.9% (inactive),99% (active)
CCN(CC)c1ccc(C(=O)n2cnc3ccccc32)cc1,461,12.1% (inactive),7.1% (inactive),95.4%,-306% (inactive),128%,-0.284 (inactive),-3.9e-05 (inactive),0.00386 (inactive),inactive,25.3% (inactive),-37.1% (inactive)
O=C(Nc1cccc(OCC(=O)N2CCOCC2)c1)C1CCCCC1,428,4.9% (inactive),5.7% (inactive),95.1%,-22.9% (inactive),94.2%,-0.471 (inactive),-5.6e-05 (inactive),0.0056 (inactive),inactive,11.4% (inactive),12.7% (inactive)
COC(=O)CSc1nnc(CSc2nc(C)cc(C)n2)n1Cc1ccco1,567,5.2% (inactive),-0.5% (inactive),99.8%,-50.8% (inactive),135%,-0.404 (inactive),-2.4e-05 (inactive),0.00459 (inactive),inactive,1.21% (inactive),3.66% (inactive)
CSc1nnc(-c2ccccc2)n1C,645,-13.1% (inactive),-35.1% (inactive),111%,-16.6% (inactive),108%,-0.398 (inactive),-6.9e-06 (inactive),0.00519 (inactive),inactive,16.8% (inactive),17.4% (inactive)
CCOC(=O)N1CCN(C(=O)CN(C2CCCCC2)S(=O)(=O)c2ccc(F)cc2)CC1,645,-10.7% (inactive),18.3% (inactive),81.3%,-51.6% (inactive),108%,-0.355 (inactive),-7.3e-05 (inactive),0.00492 (inactive),inactive,21.5% (inactive),81.8% (active)
Cc1cccc(NC(=O)c2ccc(S(=O)(=O)N(C)C)cc2)n1,290,-5.5% (inactive),4.5% (inactive),108%,-126% (inactive),94.4%,-0.318 (inactive),-2.4e-05 (inactive),0.00507 (inactive),inactive,-11.6% (inactive),-45.9% (inactive)
CCCn1c(SCC(=O)NC(=O)NCc2ccco2)n[nH]c1=O,424,3.7% (inactive),-7.6% (inactive),73.3%,-178% (inactive),117%,-0.39 (inactive),-3.4e-05 (inactive),0.00519 (inactive),inactive,2.79% (inactive),15.3% (inactive)
Cc1cc(C)nc(SCc2nnc(SCC(=O)Nc3ncc(C)s3)n2Cc2ccco2)n1,422,3% (inactive),7.1% (inactive),98.6%,-23.5% (inactive),103%,-0.353 (inactive),-6.9e-05 (inactive),0.00544 (inactive),inactive,8.75% (inactive),11.7% (inactive)
COc1ccccc1C1N(c2ccc(F)cc2)C(=O)C2CCCN21 (centres undefined),429,-3.9% (inactive),7.1% (inactive),84.3%,27.9% (inactive),91.4%,-0.377 (inactive),-7.5e-05 (inactive),0.00544 (inactive),inactive,9.07% (inactive),14.8% (inactive)
CSCCC(NC(=O)CCN1C(=O)c2ccccc2C1=O)C(=O)O (centres undefined),366,1.8% (inactive),-10.9% (inactive),99.7%,-76.8% (inactive),110%,-0.411 (inactive),2e-07 (inactive),0.00495 (inactive),inactive,15.7% (inactive),19.3% (inactive)
COc1cccc(Nc2nnc(SCC(=O)N3CC(C)OC(C)C3)s2)c1 (centres undefined),448,4.8% (inactive),14.5% (inactive),73.5%,-19.6% (inactive),117%,-0.409 (inactive),-9.2e-05 (inactive),0.00562 (inactive),inactive,-1.41% (inactive),-10% (inactive)
CCCCOC(=O)Nc1nccs1,690,-2.6% (inactive),4.5% (inactive),116%,-53.6% (inactive),116%,-0.404 (inactive),-3.3e-05 (inactive),0.00518 (inactive),inactive,-8.28% (inactive),-28.8% (inactive)
Cc1ccc(NC(=O)c2ccco2)c(NC(=O)CN2C(=O)c3ccccc3C2=O)c1,402,-7.3% (inactive),6.5% (inactive),90.3%,-162% (inactive),155%,-0.466 (inactive),-1.3e-05 (inactive),0.00456 (inactive),inactive,0.0738% (inactive),-0.596% (inactive)
COc1ccccc1C(=O)NCC(c1cccnc1)N(C)C (centres undefined),776,-2.2% (inactive),-39.1% (inactive),112%,1.4% (inactive),122%,-0.422 (inactive),-5.3e-05 (inactive),0.00557 (inactive),inactive,10.3% (inactive),4.98% (inactive)
c1ccc(-c2cc(CSc3nc4ccccc4[nH]3)on2)cc1,416,5.3% (inactive),-43% (inactive),99.4%,-68.7% (inactive),116%,-0.376 (inactive),-8.1e-05 (inactive),0.00533 (inactive),inactive,-0.361% (inactive),-25% (inactive)
O=C(Nc1ccc2c(c1)OCCO2)C1CCN(C(=O)c2ccc(F)cc2)CC1,397,4.1% (inactive),-5.3% (inactive),96.2%,-14% (inactive),117%,-0.368 (inactive),-7.6e-05 (inactive),0.00511 (inactive),inactive,-6.3% (inactive),-44.3% (inactive)
CCCCn1c(SCc2ccc(Cl)cc2)nc2c1c(=O)[nH]c(=O)n2C,396,9% (inactive),8.8% (inactive),109%,-1.3% (inactive),98.4%,-0.347 (inactive),-4.9e-05 (inactive),0.00466 (inactive),inactive,10.9% (inactive),14.5% (inactive)
CC(=O)N1CN(C2CCCC2)Cc2c1sc1c2CCCC1,793,-14% (inactive),11.7% (inactive),99.2%,26.2% (inactive),90.6%,-0.433 (inactive),-1.9e-07 (inactive),0.00682 (inactive),inactive,5.21% (inactive),20% (inactive)
